How the values were obtained:
[1] = Inhibition of calf thymus DNA polymerase alpha assessed as reduction in [3H]dTTP incorporation using poly(dA)/oligo(dT)18 as template/primer preincubated for 10 mins followed by template/primer addition measured after 60 mins; parameters: species or system Bos taurus
Procedure, shortened: (§1)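 IC50 values are given as mean ± SD from three independent experiments.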

[2] = Cytotoxicity against human HeLa cells assessed as reduction in cell viability after 24 hrs by MTT assay; assay type: functional; details: read-out: LD50 (the source's name)
Procedure, shortened: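 HeLa human cervical cancer cultured cells. Potency is expressed as median lethal dose (LD50). Values are mean ± SD of five independent experiments.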

[3] = target: T1, DNA polymerase lambda (Homo sapiens, UniProt Q9UGP5); experiment: Inhibition of recombinant human His-tagged DNA polymerase lambda assessed as reduction in [3H]dTTP incorporation using poly(dA)/oligo(dT)18 as template/primer preincubated for 10 mins followed by template/primer addition measured after 60 mins; procedure, shortened: as §1
T1 sequence (Q9UGP5 whole entry): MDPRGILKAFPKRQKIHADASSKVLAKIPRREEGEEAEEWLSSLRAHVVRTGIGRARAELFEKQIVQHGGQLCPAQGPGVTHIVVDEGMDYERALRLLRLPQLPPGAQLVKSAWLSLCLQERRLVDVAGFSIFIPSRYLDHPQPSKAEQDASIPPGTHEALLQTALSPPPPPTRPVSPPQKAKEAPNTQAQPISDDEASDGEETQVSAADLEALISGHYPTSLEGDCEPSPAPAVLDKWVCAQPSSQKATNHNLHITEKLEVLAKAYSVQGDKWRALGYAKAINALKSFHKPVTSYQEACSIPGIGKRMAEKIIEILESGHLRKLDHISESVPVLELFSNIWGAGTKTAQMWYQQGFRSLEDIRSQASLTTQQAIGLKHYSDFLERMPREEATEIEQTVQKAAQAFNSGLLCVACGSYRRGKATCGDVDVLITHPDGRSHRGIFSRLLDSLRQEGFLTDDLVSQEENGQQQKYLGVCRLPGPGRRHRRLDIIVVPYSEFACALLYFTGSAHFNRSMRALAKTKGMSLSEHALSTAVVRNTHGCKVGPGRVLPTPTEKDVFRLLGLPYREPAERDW

Compound	IC50 [1] [µM]	CC50 [2] [µM]	IC50 [3] [µM]
CC(C)=CCC[C@@]1(C)[C@H](C/C=C(\C)C/C=C/C(C)(C)O)C[C@]2(CC=C(C)C)C(=O)[C@@]1(CC=C(C)C)C(=O)C(C(=O)c1ccc(O)c(O)c1)=C2O	8.8	73.4	5.6
CC(C)=CCC/C(C)=C/C[C@@H]1C[C@]2(CC=C(C)C)C(=O)[C@@]3(CC=C(C)C)C(O[C@@H](C(C)(C)O)CC[C@@]13C)C(C(=O)c1ccc(O)c(O)c1)=C2O (some centres undefined)	5.4	5.9	6.9
CC(C)=CCC/C(C)=C/CC1(CC=C(C)C)C(O)=C(C(=O)c2ccc(O)c(O)c2)C(=O)C2=C1OC(C)(C)C=C2 (centres undefined)	7.9	50.8	6.2
C=C(C)[C@@H](O)CC/C(C)=C/C[C@@H]1C[C@]2(CC=C(C)C)C(=O)[C@@](CC=C(C)C)(C(=O)C(C(=O)c3ccc(O)c(O)c3)=C2O)[C@@]1(C)CCC=C(C)C	6.4	9.9	5.8
CC(C)=CC[C@@H]1C[C@]2(CC=C(C)C)C(=O)[C@@]3(CC=C(C)C)C(O[C@@H](C(C)(C)O)CC[C@@]13C)C(C(=O)c1ccc(O)c(O)c1)=C2O (some centres undefined)	5.6	6.5	7.4
C=C(C)C(O)C[C@@H]1C[C@]2(CC=C(C)C)C(=O)[C@@](CC=C(C)C)(C(=O)C(C(=O)c3ccc(O)c(O)c3)=C2O)[C@@]1(C)CCC=C(C)C (some centres undefined)	8.6	66.5	8.8
CC(C)=CCC[C@@]1(C)[C@H](CC=C(C)C)C[C@]2(CC=C(C)C)C(=O)[C@@]1(CC=C(C)C)C(=O)C(C(=O)c1cccc(O)c1)=C2O	6.5	10.2	5.7
C=C(C)[C@H](O)CC/C(C)=C/C[C@@H]1C[C@]2(CC=C(C)C)C(=O)[C@@](CC=C(C)C)(C(=O)C(C(=O)c3ccc(O)c(O)c3)=C2O)[C@@]1(C)CCC=C(C)C	6.3	9.8	5
Cc1cn([C@H]2CC[C@@H](COP(=O)(O)OP(=O)(O)OP(=O)(O)O)O2)c(=O)[nH]c1=O	> 200	> 200	28.7
C[C@@]1(CO)[C@H](O)CC[C@@]2(C)[C@H]1CC[C@H]1C[C@@H]3C[C@@]12CC[C@]3(O)CO [APHIDICOLIN]	19.6	22	> 200
CC(C)=CCC[C@@]1(C)[C@H](CC=C(C)C)C[C@]2(CC=C(C)C)C(=O)[C@@]1(CC=C(C)C)C(=O)C(C(=O)c1ccc(O)c(O)c1)=C2O [GUTTIFERONE K]			5.4
CC(C)=CCC/C(C)=C/C[C@@H]1C[C@]2(CC=C(C)C)C(=O)[C@@](CC=C(C)C)(C(=O)C(C(=O)c3ccc(O)c(O)c3)=C2O)[C@@]1(C)CCC=C(C)C [OBLONGIFOLIN C]	5.7	7.3	5.2

Reference: ChEMBL document CHEMBL3861979, “Polyprenylated Benzoylphloroglucinols with DNA Polymerase Inhibitory Activity from the Fruits of Garcinia schomburgkiana” (J Nat Prod, 2016)
